Reference: ChEMBL document CHEMBL3045714, “Insect antifeedants from tropical plants: structures of dumnin and dumsenin” (2004)

Tests used:
Format in all cases: functional
Spodoptera frugiperda [1] = experiment: Antifeedant activity against second-instar larvae of Spodoptera frugiperda (fall armyworm) assessed as concentration required for 50 % protection of host plant substrate after 48 hr by leaf disk assay
In short: (§1)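 Leaf disks (1 cm²) punched from glandless cotton cultivar, randomized, 12 per Petri dish on moistened filter paper; alternate disks treated on upper surface with 25 μL acetone or 0–100 μg sample in 25 μL acetone. Three larvae per dish, 22 °C, dark, 48 h; percent disk area eaten vs control scored visually. PC50/PC95 = ca. 50/95% protection; triplicate on separate occasions, mean.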

Spodoptera frugiperda [2] = experiment: Antifeedant activity against second-instar larvae of Spodoptera frugiperda (fall armyworm) assessed as concentration required for 95 % protection of host plant substrate after 48 hr by leaf disk assay; in short: as §1
Pectinophora gossypiella [3] = experiment: Antifeedant activity against second-instar larvae of Pectinophora gossypiella (pink bollworm) assessed as concentration required for 50 % protection of host plant substrate after 48 hr by leaf disk assay; in short: as §1
Pectinophora gossypiella [4] = experiment: Antifeedant activity against second-instar larvae of Pectinophora gossypiella (pink bollworm) assessed as concentration required for 95 % protection of host plant substrate after 48 hr by leaf disk assay; in short: as §1

Structure (SMILES)	PC50 (Spodoptera frugiperda [1]) [µg/mL]	PC95 (Spodoptera frugiperda [2]) [µg/mL]	PC50 (Pectinophora gossypiella [3]) [µg/mL]	PC95 (Pectinophora gossypiella [4]) [µg/mL]
CC(=O)O[C@H]1[C@H](OC(C)=O)[C@@]2(C)C(=CC[C@@H]2c2ccoc2)[C@@]2(C)C(=O)C[C@H]3C(C)(C)O[C@]4(O)C(=O)CC[C@]34[C@@H]12 [DUMSENIN]	1	4	2	8
CC(=O)O[C@H]1[C@H](OC(C)=O)[C@]2(C)[C@@H](c3ccoc3)C[C@@H]3O[C@@]32[C@@]2(C)[C@H](OC(=O)Cc3ccccc3)C[C@H]3C(C)(C)O[C@]4(O)C(=O)CC[C@]34[C@@H]12 [DUMNIN]			1	16
CC(=O)O[C@@H]1[C@@H]2[C@@]34CC(=O)C[C@@H]3OC(C)(C)[C@@H]4CC(=O)[C@@]2(C)[C@@]23O[C@@H]2C[C@H](c2ccoc2)[C@]3(C)[C@H]1OC(C)=O [ZUMSIN]	2	16	1	8
CC(=O)O[C@H]1[C@H](OC(C)=O)[C@]2(C)[C@@H](c3ccoc3)C[C@@H]3O[C@@]32[C@@]2(C)[C@H](OC(=O)CC(C)C)C[C@H]3C(C)(C)O[C@]4(O)C(=O)CC[C@]34[C@@H]12 [DUMSIN]			1	8
